Assay results taken from ChEMBL document CHEMBL4251662, “Alkyl indole-based cannabinoid type 2 receptor tools: Exploration of linker and fluorophore attachment” (Eur J Med Chem, 2018).
Calls of active or inactive are those of the source. No cut-off for these calls is given here.

Legend:
Cannabinoid receptor 2 [1] = biological target: T1, Cannabinoid receptor 2 (Homo sapiens, UniProt P34972); test: Displacement of [3H]CP55,940 from N-terminal HA-tagged human CB2 receptor expressed in HEK293 cell membranes after 1 hr by microbeta scintillation counting method
Cannabinoid receptor 1 [2] = biological target: T2, Cannabinoid receptor 1 (Homo sapiens, UniProt P21554); test: Displacement of [3H]CP55,940 from N-terminal HA-tagged human CB1 receptor expressed in HEK293 cell membranes at 10 uM after 1 hr by microbeta scintillation counting method relative to control
Procedure, shortened: (§1)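 Single-point competition screen against [3H]CP55,940 in HEK293 cells over-expressing 3HA-tagged hCB2 or hCB1. Compounds giving more than 50% displacement went on to full concentration-response curves.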

Cannabinoid receptor 2 [3] = biological target: T1, Cannabinoid receptor 2; test: Displacement of [3H]CP55,940 from N-terminal HA-tagged human CB2 receptor expressed in HEK293 cell membranes at 10 uM after 1 hr by microbeta scintillation counting method relative to control; procedure, shortened: as §1
Cannabinoid receptor 1 [4] = biological target: T2, Cannabinoid receptor 1; test: Displacement of [3H]CP55,940 from N-terminal HA-tagged human CB1 receptor expressed in HEK293 cell membranes after 1 hr by microbeta scintillation counting method
[5] = biological target: T3, Potassium voltage-gated channel subfamily KQT member 3 (Homo sapiens) (UniProt O43525); test: Agonist activity at KCNQ3 (unknown origin)
T3 sequence (whole entry): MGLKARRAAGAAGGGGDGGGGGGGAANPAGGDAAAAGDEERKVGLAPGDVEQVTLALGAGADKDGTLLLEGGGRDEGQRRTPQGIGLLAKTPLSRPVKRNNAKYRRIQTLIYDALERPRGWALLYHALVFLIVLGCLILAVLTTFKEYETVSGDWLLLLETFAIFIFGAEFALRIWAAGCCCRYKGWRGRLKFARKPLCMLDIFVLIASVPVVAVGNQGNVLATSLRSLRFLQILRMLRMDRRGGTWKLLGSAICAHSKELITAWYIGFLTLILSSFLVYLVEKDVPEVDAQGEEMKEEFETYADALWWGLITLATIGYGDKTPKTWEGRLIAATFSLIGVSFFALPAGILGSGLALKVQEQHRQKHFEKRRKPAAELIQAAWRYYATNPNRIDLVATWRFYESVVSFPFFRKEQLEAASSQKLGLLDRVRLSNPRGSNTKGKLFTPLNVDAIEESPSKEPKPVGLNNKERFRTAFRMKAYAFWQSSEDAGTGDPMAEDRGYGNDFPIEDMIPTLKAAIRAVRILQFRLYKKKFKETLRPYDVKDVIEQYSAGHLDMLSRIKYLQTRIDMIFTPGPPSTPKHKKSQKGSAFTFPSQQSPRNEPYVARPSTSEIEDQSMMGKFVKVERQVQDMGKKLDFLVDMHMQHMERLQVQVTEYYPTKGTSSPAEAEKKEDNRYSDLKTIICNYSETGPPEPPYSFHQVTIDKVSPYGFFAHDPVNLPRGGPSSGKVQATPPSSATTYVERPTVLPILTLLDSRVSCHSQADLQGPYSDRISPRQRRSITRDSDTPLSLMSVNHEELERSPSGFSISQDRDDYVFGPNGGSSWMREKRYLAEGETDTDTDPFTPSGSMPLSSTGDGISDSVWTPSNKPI

Leishmania donovani = test: Growth inhibition of Leishmania donovani; type: functional, organism-based
[6] = biological target: T4, Nicotinamide N-methyltransferase (Homo sapiens) (UniProt P40261); test: Inhibition of NNMT (unknown origin)
T4 sequence (whole entry): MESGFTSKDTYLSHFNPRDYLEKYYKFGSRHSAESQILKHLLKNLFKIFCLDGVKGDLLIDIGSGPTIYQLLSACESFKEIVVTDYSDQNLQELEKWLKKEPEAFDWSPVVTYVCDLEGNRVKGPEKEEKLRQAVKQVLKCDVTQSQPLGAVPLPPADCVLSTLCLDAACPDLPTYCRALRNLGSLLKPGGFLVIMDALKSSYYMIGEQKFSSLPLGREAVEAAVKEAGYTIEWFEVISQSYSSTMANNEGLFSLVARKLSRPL

[7] = biological target: T5, Free fatty acid receptor 4 (Homo sapiens) (UniProt Q5NUL3); test: Agonist activity at GPR120 (unknown origin); type: functional
T5 sequence (whole entry): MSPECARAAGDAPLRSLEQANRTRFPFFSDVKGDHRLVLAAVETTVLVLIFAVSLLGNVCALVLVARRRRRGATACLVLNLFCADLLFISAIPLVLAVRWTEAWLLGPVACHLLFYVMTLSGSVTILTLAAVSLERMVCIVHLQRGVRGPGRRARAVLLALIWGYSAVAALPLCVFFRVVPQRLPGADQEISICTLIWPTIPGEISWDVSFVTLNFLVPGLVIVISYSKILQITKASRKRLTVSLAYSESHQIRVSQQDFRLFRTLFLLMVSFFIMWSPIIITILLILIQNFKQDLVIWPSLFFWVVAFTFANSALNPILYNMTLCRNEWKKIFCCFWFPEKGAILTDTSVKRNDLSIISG

[8] = biological target: Potassium voltage-gated channel subfamily KQT member 2 (Homo sapiens) (UniProt O43526); test: Agonist activity at KCNQ2 (unknown origin)
[9] = biological target: Proprotein convertase subtilisin/kexin type 9 (Homo sapiens) (UniProt Q8NBP7); test: Inhibition of PCSK9 (unknown origin)
[10] = biological target: Interleukin-17A (Homo sapiens) (UniProt Q16552); test: Inhibition of IL-17 (unknown origin) assessed as disruption of IL-17 protein-protein interaction
Cannabinoid receptor 2 [11] = biological target: T1, Cannabinoid receptor 2; test: Agonist activity at N-terminal HA-tagged human CB2 receptor expressed in HEK293 cells transfected with YFP-Epac-RLuc assessed as decrease in forskolin-stimulated cAMP level at 10 uM by BRET assay; type: functional, cell-based
Procedure, shortened: (§2)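 Single-concentration screen at 10 µM in CB receptor-expressing HEK293 cells, run with and without CP55,940 as reference agonist. Forskolin-stimulated cAMP read by BRET biosensor. A fall in cAMP is scored as agonism and a rise as inverse agonism.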

Cannabinoid receptor 2 [12] = biological target: T1, Cannabinoid receptor 2; test: Agonist activity at N-terminal HA-tagged human CB2 receptor expressed in HEK293 cells transfected with YFP-Epac-RLuc assessed as decrease in forskolin-stimulated cAMP level by BRET assay relative to control; type: functional, cell-based
Procedure, shortened: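 BRET cAMP biosensor read-out in HEK293 cells expressing HA-tagged human CB1 or CB2, with forskolin stimulation (5 µM). Concentration-response curves; area-under-curve values normalised to forskolin alone = 100% and basal = 0%. EC50 taken for agonists and IC50 for inverse agonists. Mean of at least three independent experiments, each point in duplicate.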

HEK293 [13] = test: Effect on forskolin-stimulated cAMP level in HEK293 cells at 1 uM by BRET assay relative to control; type: ADME, cell-based; conditions: human, hek293, 1 µM
Procedure, shortened: (§3)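 Wild-type HEK293 cells lacking transfected receptor, tested at 10 µM and 1 µM. Forskolin-stimulated cAMP measured by BRET as a check that responses are receptor-mediated.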

Cannabinoid receptor 1 [14] = biological target: T2, Cannabinoid receptor 1; test: Agonist activity at N-terminal HA-tagged human CB1 receptor expressed in HEK293 cells transfected with YFP-Epac-RLuc assessed as decrease in forskolin-stimulated cAMP level at 10 uM by BRET assay; type: functional, cell-based; procedure, shortened: as §2
HEK293 [15] = test: Effect on forskolin-stimulated cAMP level in HEK293 cells at 10 uM by BRET assay relative to control; type: ADME, cell-based; conditions: human, hek293, 10 µM; procedure, shortened: as §3

T1 sequence (P34972 whole entry): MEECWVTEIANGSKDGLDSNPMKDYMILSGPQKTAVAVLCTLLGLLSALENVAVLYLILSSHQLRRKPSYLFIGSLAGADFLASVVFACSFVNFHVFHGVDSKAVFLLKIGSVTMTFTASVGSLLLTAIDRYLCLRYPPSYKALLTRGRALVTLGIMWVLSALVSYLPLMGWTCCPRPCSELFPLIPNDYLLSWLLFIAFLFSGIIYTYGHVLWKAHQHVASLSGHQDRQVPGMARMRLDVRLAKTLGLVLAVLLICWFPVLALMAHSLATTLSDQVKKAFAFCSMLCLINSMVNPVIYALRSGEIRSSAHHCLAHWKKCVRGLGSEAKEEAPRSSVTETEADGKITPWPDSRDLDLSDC
T2 sequence (P21554 whole entry): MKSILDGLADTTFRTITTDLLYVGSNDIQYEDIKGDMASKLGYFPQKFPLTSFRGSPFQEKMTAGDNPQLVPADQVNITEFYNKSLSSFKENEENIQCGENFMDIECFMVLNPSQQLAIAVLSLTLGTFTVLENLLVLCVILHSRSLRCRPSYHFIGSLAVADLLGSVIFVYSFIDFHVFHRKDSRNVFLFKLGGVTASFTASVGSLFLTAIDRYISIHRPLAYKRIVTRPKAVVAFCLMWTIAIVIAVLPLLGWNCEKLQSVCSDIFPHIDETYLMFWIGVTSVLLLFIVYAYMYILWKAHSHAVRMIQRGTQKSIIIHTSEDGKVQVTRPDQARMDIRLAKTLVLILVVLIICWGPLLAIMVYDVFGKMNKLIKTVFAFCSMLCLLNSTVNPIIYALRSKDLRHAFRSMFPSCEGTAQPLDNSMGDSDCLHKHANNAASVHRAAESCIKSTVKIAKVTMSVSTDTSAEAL
Sequence of Interleukin-17A (Homo sapiens) (Q16552 whole entry): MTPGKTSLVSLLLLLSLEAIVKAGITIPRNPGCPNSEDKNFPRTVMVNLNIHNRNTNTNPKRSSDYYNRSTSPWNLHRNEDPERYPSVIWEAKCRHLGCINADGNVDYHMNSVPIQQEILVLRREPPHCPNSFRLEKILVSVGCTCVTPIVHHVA
Sequence of Potassium voltage-gated channel subfamily KQT member 2 (Homo sapiens) (O43526 whole entry): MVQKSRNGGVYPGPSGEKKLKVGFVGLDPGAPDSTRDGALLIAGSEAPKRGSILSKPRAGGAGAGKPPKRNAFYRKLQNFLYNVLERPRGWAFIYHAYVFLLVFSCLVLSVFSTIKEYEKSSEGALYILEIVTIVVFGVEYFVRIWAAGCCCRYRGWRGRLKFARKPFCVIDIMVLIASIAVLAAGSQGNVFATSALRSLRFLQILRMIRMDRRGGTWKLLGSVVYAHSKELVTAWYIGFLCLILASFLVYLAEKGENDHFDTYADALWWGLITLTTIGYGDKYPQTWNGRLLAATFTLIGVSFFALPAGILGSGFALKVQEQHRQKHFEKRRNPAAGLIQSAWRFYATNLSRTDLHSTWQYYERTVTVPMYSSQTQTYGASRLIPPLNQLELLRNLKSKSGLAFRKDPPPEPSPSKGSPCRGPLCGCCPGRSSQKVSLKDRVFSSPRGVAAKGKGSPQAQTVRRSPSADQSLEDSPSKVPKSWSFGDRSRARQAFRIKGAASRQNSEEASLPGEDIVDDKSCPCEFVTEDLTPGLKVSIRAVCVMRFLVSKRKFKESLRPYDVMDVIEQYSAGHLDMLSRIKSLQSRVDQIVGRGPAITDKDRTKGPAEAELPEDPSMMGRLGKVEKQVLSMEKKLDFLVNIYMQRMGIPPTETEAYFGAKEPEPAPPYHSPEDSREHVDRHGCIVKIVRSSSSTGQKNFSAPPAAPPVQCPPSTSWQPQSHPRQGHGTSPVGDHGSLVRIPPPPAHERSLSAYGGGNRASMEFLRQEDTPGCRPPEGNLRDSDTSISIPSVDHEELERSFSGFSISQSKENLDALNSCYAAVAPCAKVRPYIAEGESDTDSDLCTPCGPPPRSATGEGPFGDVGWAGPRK
Sequence of Proprotein convertase subtilisin/kexin type 9 (Homo sapiens) (Q8NBP7 31-152 limits assumed): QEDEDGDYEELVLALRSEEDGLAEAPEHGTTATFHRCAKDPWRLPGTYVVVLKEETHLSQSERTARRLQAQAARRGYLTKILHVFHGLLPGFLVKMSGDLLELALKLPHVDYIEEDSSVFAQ
Sequence of Proprotein convertase subtilisin/kexin type 9 (Homo sapiens) (Q8NBP7 153-692 limits assumed): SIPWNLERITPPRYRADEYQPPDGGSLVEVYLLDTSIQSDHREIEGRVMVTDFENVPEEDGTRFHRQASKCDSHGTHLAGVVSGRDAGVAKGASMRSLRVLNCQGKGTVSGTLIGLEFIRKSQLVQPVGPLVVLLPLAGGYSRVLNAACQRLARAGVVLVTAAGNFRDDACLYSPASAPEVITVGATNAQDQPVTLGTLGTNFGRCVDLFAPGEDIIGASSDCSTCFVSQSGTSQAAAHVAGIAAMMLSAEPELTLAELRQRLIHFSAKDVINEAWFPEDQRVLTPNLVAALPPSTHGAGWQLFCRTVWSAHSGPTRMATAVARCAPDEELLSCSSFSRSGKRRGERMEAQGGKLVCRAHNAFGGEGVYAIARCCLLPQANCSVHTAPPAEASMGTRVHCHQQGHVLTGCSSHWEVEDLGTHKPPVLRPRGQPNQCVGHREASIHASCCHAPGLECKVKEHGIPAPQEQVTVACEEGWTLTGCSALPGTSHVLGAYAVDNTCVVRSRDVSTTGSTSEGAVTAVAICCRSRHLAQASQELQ

Row | SMILES | inhibition (Cannabinoid receptor 1 [2]) [%] | inhibition (Cannabinoid receptor 2 [3]) [%] | Ki (Cannabinoid receptor 2 [1]; read-out: Ki) [µM] | other results
1 | COc1ccc(C(=O)c2cn(CCN3CCOCC3)c3ccc(OCC(=O)N[C@@H](C)C(=O)N[C@@H](C)C(=O)NCCN)cc23)cc1 | > 50 |  |  | Ki (Cannabinoid receptor 2 [1]; hek293): Not Active
2 | COc1ccc(C(=O)c2cn(CCN3CCOCC3)c3ccc(OCC(=O)O)cc23)cc1 | > 50 | > 50 | > 10 | Ki (Cannabinoid receptor 1 [4]; read-out: Ki): > 10 µM
3 | COc1ccc(C(=O)c2cn(CCN3CCOCC3)c3ccc(OCC(=O)NCCOCCOCCN)cc23)cc1 | > 50 | > 50 | > 10 | 
4 | COc1ccc(C(=O)c2cn(CC3CCOC3)c3ccc(OCc4ccccc4)cc23)cc1 (configuration not stated) |  |  |  | Activity [5]: inactive; growth inhibition (GI) (Leishmania donovani): inactive; inhibition [6]: inactive; Activity [7]: inactive; Activity [8]: inactive; inhibition [9]: inactive; inhibition [10]: inactive
5 | COc1ccc(C(=O)c2cn(CCN3CCOCC3)c3ccc(OCCCCCCC(=O)NCCOCCOCCNC(=O)CCCCCNC(=O)COc4ccc(/C=C/C5=[N+]6C(=Cc7ccc(-c8cccs8)n7[B-]6(F)F)C=C5)cc4)cc23)cc1 |  |  | > 10 | Ki (Cannabinoid receptor 1 [4]; read-out: Ki): > 10 µM
6 | COc1ccc(C(=O)c2cn(CCN3CCOCC3)c3ccc(OCC(=O)NCCOCCOCCNC(=O)CCCCCNC(=O)COc4ccc(/C=C/C5=[N+]6C(=Cc7ccc(-c8cccs8)n7[B-]6(F)F)C=C5)cc4)cc23)cc1 |  |  | > 10 | 
7 | COc1ccc(C(=O)c2cn(CC3CCOC3)c3ccc(O)cc23)cc1 (configuration not stated) |  | > 50 | > 10 | Ki (Cannabinoid receptor 1 [4]; hek293): Not Active
8 | COc1ccc(C(=O)c2cn(CCN3CCOCC3)c3ccc(OCC(=O)NCCCCCCCCN)cc23)cc1 | > 50 | > 50 | > 10 | 
9 | CCCCCCC(C)(C)c1ccc([C@@H]2C[C@H](O)CC[C@H]2CCCO)c(O)c1 [CP-55940] |  |  |  | Activity (Cannabinoid receptor 2 [11]): Active; Emax (Cannabinoid receptor 2 [12]): 41%; Activity (HEK293 [13]): 99.2%; Activity (Cannabinoid receptor 1 [14]): Active; Activity (HEK293 [15]): 98%
10 | COc1ccc(C(=O)c2cn(CCN3CCOCC3)c3ccc(OCC(=O)NCCOCCOCCNC(C)=O)cc23)cc1 | > 50 | > 50 | > 10 | 
11 | COc1ccc(C(=O)c2cn(CC3CCOCC3)c3c(OCCCCC(=O)NCCOCCOCCNC(C)=O)cccc23)cc1 | > 50 | > 50 | > 10 | Ki (Cannabinoid receptor 1 [4]; read-out: Ki): > 10 µM
12 | O=C(O)COc1ccc2c(c1)c(C(=O)c1cccc3ccccc13)cn2CCN1CCOCC1 | > 50 | > 50 | > 10 | Ki (Cannabinoid receptor 1 [4]; read-out: Ki): > 10 µM
13 | COc1ccc(C(=O)c2cn(CCN3CCOCC3)c3ccc(OCC(=O)NCCCCCCCCNC(=O)CCCCCNC(=O)COc4ccc(/C=C/C5=[N+]6C(=Cc7ccc(-c8cccs8)n7[B-]6(F)F)C=C5)cc4)cc23)cc1 |  |  |  | Ki (Cannabinoid receptor 2 [1]; hek293): Not Active
14 | O=C(CCCCCNC(=O)COc1ccc(/C=C/C2=[N+]3C(=Cc4ccc(-c5cccs5)n4[B-]3(F)F)C=C2)cc1)NCCCCCCCCNC(=O)COc1ccc2c(c1)c(C(=O)c1cccc3ccccc13)cn2CCN1CCOCC1 |  |  |  | Ki (Cannabinoid receptor 2 [1]; hek293): Not Active
15 | COc1ccc(C(=O)c2cn(CC3CCOCC3)c3ccc(OCC(=O)NC(C)(C)C(=O)NC(C)(C)C(=O)NCCNC(=O)CCCCCNC(=O)COc4ccc(/C=C/C5=[N+]6C(=Cc7ccc(-c8cccs8)n7[B-]6(F)F)C=C5)cc4)cc23)cc1 |  |  | > 10 | 
16 | C[C@H](NC(=O)COc1ccc2c(c1)c(C(=O)c1cccc3ccccc13)cn2CCN1CCOCC1)C(=O)N[C@@H](C)C(=O)NCCN | > 50 |  |  | Ki (Cannabinoid receptor 2 [1]; hek293): Not Active
17 | COc1ccc(C(=O)c2cn(CCN3CCOCC3)c3ccc(OCC(=O)NC(C)(C)C(=O)NC(C)(C)C(=O)NCCNC(=O)CCCCCNC(=O)COc4ccc(/C=C/C5=[N+]6C(=Cc7ccc(-c8cccs8)n7[B-]6(F)F)C=C5)cc4)cc23)cc1 |  |  | > 10 | 
18 | COc1ccc(C(=O)c2cn(CC3CCOCC3)c3ccc(OCC(=O)N[C@@H](C)C(=O)N[C@@H](C)C(=O)NCCN)cc23)cc1 | > 50 |  |  | Ki (Cannabinoid receptor 2 [1]; hek293): Not Active
19 | NCCOCCOCCNC(=O)COc1ccc2c(c1)c(C(=O)c1cccc3ccccc13)cn2CCN1CCOCC1 | > 50 | > 50 | > 10 | 
20 | O=C(CCCCCNC(=O)COc1ccc(/C=C/C2=[N+]3C(=Cc4ccc(-c5cccs5)n4[B-]3(F)F)C=C2)cc1)NCCOCCOCCNC(=O)COc1ccc2c(c1)c(C(=O)c1cccc3ccccc13)cn2CCN1CCOCC1 |  |  | > 10 | 
21 | CC(C)(NC(=O)COc1ccc2c(c1)c(C(=O)c1cccc3ccccc13)cn2CCN1CCOCC1)C(=O)NC(C)(C)C(=O)NCCNC(=O)CCCCCNC(=O)COc1ccc(/C=C/C2=[N+]3C(=Cc4ccc(-c5cccs5)n4[B-]3(F)F)C=C2)cc1 |  |  | > 10 | 
22 | NCCCCCCCCNC(=O)COc1ccc2c(c1)c(C(=O)c1cccc3ccccc13)cn2CCN1CCOCC1 | > 50 | > 50 | > 10 | 
23 | COc1ccc(C(=O)c2cn(CC3CCOCC3)c3ccc(OCCOCCOCCOCCNC(C)=O)cc23)cc1 |  | > 50 | > 10 | Ki (Cannabinoid receptor 1 [4]; hek293): Not Active
24 | COc1ccc(C(=O)c2cn(CCN3CCOCC3)c3cc(O)ccc23)cc1 |  | > 50 | > 10 | Ki (Cannabinoid receptor 1 [4]; hek293): Not Active
25 | COc1ccc(C(=O)c2cn(CCN3CCOCC3)c3ccc(OCCCCC(=O)NCCOCCOCCNC(=O)CCCCCNC(=O)COc4ccc(/C=C/C5=[N+]6C(=Cc7ccc(-c8cccs8)n7[B-]6(F)F)C=C5)cc4)cc23)cc1 |  |  | > 10 | Ki (Cannabinoid receptor 1 [4]; read-out: Ki): > 10 µM
26 | Cc1c(C(=O)c2cccc3ccccc23)c2cccc3c2n1[C@H](CN1CCOCC1)CO3 [WIN-552122] |  |  |  | Activity (HEK293 [13]): 96.1%; Activity (HEK293 [15]): 102.6%
